By IC50 is commonly meant the concentration needed to halve the response being measured. As a reminder, the CC50 is the concentration giving 50% cytotoxicity. Read a low CC50 as greater toxicity to the cells.

Each structure is given as a SMILES string.

For series [1], the target named is Casein kinase II (Homo sapiens, UniProt P19784+P67870+P68400). The experiment in a line: Inhibition of human recombinant CK2 expressed in Escherichia coli BL21(DE3) using RRRDDDSDDD as substrate after 15 mins by capillary electrophoretic analysis.
Series [2] in a line: Cytotoxicity against human PHA-activated PBMC after 1 to 3 days by MTS assay. Type of series: cell-based. The procedure, abridged: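 PBMNC from blood of healthy volunteers, isolated by Ficoll gradient centrifugation and stimulated with PHA (5 µg/mL). Cells washed in PBS, plated in quadruplicate with compound at 0, 1, 5, 10, 20 and 50 µM for 1 to 3 days. MTS read at 490 nm after 3 h at 37°C. CC50 at day 3 by linear regression, mean ± SD of 3 independent experiments.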
Background: Formazan colour is commonly taken as a measure of viable cells.

Series [3] has as its system U-937. The experiment in a line: Antiproliferative activity against human U937 cells after 1 to 3 days by MTS assay. Type of series: functional. Put shortly: (§1)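 Leukemic lines grown in RPMI 1640 with 10% FCS, penicillin/streptomycin and L-glutamine at 37°C, 5% CO2. Cells washed twice in PBS, plated in quadruplicate with compound at 0, 1, 5, 10, 20 and 50 µM for 1, 2 and 3 days. MTS added for 3 h at 37°C, absorbance read at 490 nm. CC50 after 3 days by linear regression, mean ± SD of 3 independent experiments.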

Series [4] concerns Jurkat. Put plainly: Antiproliferative activity against human Jurkat cells after 1 to 3 days by MTS assay. In kind it is functional. The procedure, abridged: as §1
Series [5] has as its system K562. Put plainly: Antiproliferative activity against human K562 cells after 1 to 3 days by MTS assay. In kind it is functional. The procedure, abridged: as §1
Series [6] has as its system MV4-11. Put plainly: Antiproliferative activity against human MV4-11 cells after 1 to 3 days by MTS assay. Type of series: functional. The procedure, abridged: as §1
In series [7] the test system is Jurkat. The experiment in a line: Selectivity index, ratio of CC50 for human PHA-activated PBMC to CC50 for human Jurkat cells.
Series [8] deals with MV4-11. Put plainly: Selectivity index, ratio of CC50 for human PHA-activated PBMC to CC50 for human MV4-11 cells.

Casein kinase II, sequence (P67870 whole entry): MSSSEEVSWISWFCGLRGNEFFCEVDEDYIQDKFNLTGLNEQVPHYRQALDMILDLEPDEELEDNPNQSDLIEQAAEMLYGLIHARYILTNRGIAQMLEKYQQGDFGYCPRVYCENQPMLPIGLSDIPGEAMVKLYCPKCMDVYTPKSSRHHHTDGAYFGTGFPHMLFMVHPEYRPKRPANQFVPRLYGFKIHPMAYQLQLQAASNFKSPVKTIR
Casein kinase II, sequence (P68400 whole entry): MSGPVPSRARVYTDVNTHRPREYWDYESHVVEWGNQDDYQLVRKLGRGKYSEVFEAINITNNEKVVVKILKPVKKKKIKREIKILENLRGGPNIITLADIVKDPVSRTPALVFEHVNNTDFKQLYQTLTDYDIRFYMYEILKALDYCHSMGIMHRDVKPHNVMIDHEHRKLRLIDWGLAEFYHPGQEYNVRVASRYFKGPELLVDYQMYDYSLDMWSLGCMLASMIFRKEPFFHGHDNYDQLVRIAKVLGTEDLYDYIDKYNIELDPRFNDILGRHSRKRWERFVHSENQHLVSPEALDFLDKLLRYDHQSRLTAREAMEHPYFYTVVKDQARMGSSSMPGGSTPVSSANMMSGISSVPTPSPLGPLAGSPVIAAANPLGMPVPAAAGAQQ
Casein kinase II, sequence (P19784 whole entry): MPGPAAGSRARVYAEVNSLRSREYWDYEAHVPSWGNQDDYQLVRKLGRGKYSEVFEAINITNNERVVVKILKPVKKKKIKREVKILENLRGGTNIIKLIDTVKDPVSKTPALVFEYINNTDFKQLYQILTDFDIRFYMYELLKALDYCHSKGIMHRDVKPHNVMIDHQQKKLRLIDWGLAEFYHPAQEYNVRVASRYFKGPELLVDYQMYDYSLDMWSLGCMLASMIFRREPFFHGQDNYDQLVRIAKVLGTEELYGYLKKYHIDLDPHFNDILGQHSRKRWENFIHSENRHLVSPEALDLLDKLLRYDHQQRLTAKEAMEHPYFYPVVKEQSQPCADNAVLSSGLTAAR

Take `C#Cc1cccc(Nc2nc3cc(C(=O)O)ccc3n3cc(-c4cccnc4)cc23)c1`: in series [1], the IC50 is 0.89 µM.

Regarding `Nc1cccc(C#Cc2ccc3c(c2)nc(C(=O)O)c2cccn23)c1`, the IC50 in series [1] came out at 8.25 µM.

As for `O=C(O)c1cc2c(Nc3cccc(Cl)c3)nc3ccccc3n2c1`, the CC50 in series [2], in series [3], in series [4], in series [5] and in series [6] was > 50 µM each time. In addition, the IC50 in series [1] was determined as 4.28 µM.

On to `O=c1oc2c(O)c(O)cc3c(=O)oc4c(O)c(O)cc1c4c23` [ELLAGIC ACID], for which the IC50 in series [1] turned out to be 0.04 µM.

In the case of `C#Cc1cccc(Nc2ccc3c(c2)nc(C(=O)O)c2cccn23)c1`, in series [1], the IC50 came to 0.85 µM.

As to `O=C(O)c1nc2cc(Nc3cccc(Cl)c3)ccc2n2cccc12`, the cytotoxic concentration (CC50) was > 50 µM in series [2]; 39.2 µM in series [3]; 31.4 µM in series [4]; > 50 µM in series [5]; 47 µM in series [6]. In addition, the IC50 in series [1] stood at 0.982 µM. The “Selectivity Index” value in series [7] came out at 1.6.

Take `C#Cc1cccc(Nc2nc3ccccc3n3cc(C(=O)O)cc23)c1`: the CC50 in series [2] was > 50 µM; in series [3] it was > 50 µM; in series [4] it was 41 µM; in series [5], > 50 µM; in series [6], > 50 µM. Moreover, the IC50 in series [1] stood at 1.89 µM.

Turning to `O=C(O)c1ccc2c(c1)nc(Nc1cccc(Cl)c1)c1cc(-c3cccnc3)cn12`, the IC50 in series [1] turned out to be 1.57 µM.

On to `O=C(O)c1ccc2c(c1)nc(Nc1cccc(Cl)c1)c1cccn12`, for which the “Selectivity Index” value in series [8] is on record as >2.5. Also, the cytotoxic concentration (CC50) was > 50 µM in series [2]; > 50 µM in series [3]; > 50 µM in series [4]; > 50 µM in series [5]; 20 µM in series [6]. Also, in series [1], the IC50 is 0.118 µM.

As to `C#Cc1cccc(Nc2nc3ccc(C(=O)O)cc3n3cccc23)c1`, the CC50 in series [2], in series [3], in series [4], in series [5] and in series [6] was > 50 µM each time. Further, the IC50 in series [1] came out at 0.834 µM.

As for `C#Cc1cccc(Nc2nc3ccccc3n3ccc(C(=O)O)c23)c1`, the CC50 in series [2], in series [3], in series [4], in series [5] and in series [6] was > 50 µM in each case. The IC50 in series [1] stood at 0.134 µM.

As to `O=C(O)c1ccn2c1c(Nc1cccc(Cl)c1)nc1ccccc12`, the CC50 in series [2] was > 50 µM; in series [3], 47.7 µM; in series [4] it was > 50 µM; in series [5], 42 µM; in series [6], > 50 µM. Besides, the IC50 in series [1] was determined as 0.049 µM.

`O=C(O)c1ccc2c(c1)nc(Nc1cccc(Cl)c1)c1ccncc12` [SILMITASERTIB]: the CC50 in series [2] was 50 µM; in series [3], 4.2 µM; in series [4] it was 4.5 µM; in series [5], 7 µM; in series [6], 3 µM.

Turning to `C#Cc1cccc(Nc2nc3cc(C(=O)O)ccc3n3cccc23)c1`, the “Selectivity Index” value in series [8] is listed as >2.5. For the same molecule, the cytotoxic concentration (CC50) is > 50 µM in series [2]; > 50 µM in series [3]; > 50 µM in series [4]; > 50 µM in series [5]; 20 µM in series [6]. Also, the half-maximal inhibitory concentration (IC50) in series [1] turned out to be 0.078 µM.

For `O=C(O)c1ccc2nc(Nc3cccc(Cl)c3)c3cccn3c2c1`, the CC50 in series [2], in series [3], in series [4], in series [5] and in series [6] was > 50 µM throughout. Moreover, the IC50 in series [1] amounted to 0.834 µM.
